Data set [1] in a line: Displacement of [3H]-Nisoxetine from NET in Sprague-Dawley rat frontal cortex membrane after 180 mins by microbeta scintillation counting method. In kind it is cell membranes.
Data set [2] addresses Sigma non-opioid intracellular receptor 1 (Cavia porcellus, UniProt Q60492). Put plainly: Displacement of [3H](+)-pentazocine from sigma 1 receptor in guinea pig brain cortex membranes after 120 mins by scintillation counting analysis. Format: cell membranes, Membrane. Summed up:
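Male guinea pig cortex membranes in 10 mM Tris-HCl/0.32 M sucrose pH 7.4, 5.0 mg/well original wet weight; [3H](+)-pentazocine 3 nM final; inhibitor serial dilutions in 30% DMSO vehicle, triplicate; 120 min at RT; nonspecific with 10 μM PRE084 or (+)-pentazocine.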

For data set [3], the target named is Sodium-dependent serotonin transporter (Rattus norvegicus, UniProt P31652). Put plainly: Displacement of [3H]citalopram from SERT in Sprague-Dawley rat midbrain membranes incubated for 60 mins by microbeta scintillation counting method. In kind it is cell membranes, Membrane.
Chain of Sodium-dependent serotonin transporter (P31652 whole entry): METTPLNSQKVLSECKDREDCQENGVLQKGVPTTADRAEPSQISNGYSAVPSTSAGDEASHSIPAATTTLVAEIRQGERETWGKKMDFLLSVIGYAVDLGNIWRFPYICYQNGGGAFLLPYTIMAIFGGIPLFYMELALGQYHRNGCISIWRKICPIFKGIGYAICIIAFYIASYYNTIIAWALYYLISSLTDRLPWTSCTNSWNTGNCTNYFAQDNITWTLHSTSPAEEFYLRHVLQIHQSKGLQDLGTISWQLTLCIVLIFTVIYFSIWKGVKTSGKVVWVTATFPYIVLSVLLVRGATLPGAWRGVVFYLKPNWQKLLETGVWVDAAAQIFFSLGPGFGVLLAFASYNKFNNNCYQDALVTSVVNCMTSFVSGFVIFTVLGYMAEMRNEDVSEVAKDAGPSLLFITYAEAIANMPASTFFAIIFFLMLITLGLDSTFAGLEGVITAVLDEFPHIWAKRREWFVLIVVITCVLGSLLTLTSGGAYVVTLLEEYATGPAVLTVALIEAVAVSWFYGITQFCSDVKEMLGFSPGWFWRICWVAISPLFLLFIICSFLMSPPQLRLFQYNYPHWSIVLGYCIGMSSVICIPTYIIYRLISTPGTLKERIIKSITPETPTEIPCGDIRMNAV
The species entered for data set [4] is Rattus norvegicus. The data set is described as follows: Selectivity ratio of Ki for SERT in Sprague-Dawley rat midbrain membranes to Ki for DAT in Sprague-Dawley rat striatum membranes.
The nature of data set [5]: Metabolic stability in rat liver microsomes assessed as compound remaining at 10 uM in presence of NADPH regenerating system by LC-MS/MS analysis. In kind it is ADME, Microsome.
Data set [6] can be described thus: Toxicity in Swiss Webster mouse assessed as stimulation of ambulatory activity by measuring total distance travelled at 1 to 30 mg/kg, ip measured every 5 mins for 2 hrs. Format: organism-based. To be noted: in vivo, dose 1-30 mg/kg.
Data set [7] is described as follows: Metabolic stability in rat liver microsomes assessed as compound remaining at 10 uM incubated for 60 mins in presence of NADPH regenerating system by LC-MS/MS analysis. Particulars: 1 h. Format: ADME, Microsome.
The target in data set [8] is D(2) dopamine receptor (Homo sapiens, UniProt P14416). The data set is described as follows: Displacement of [3H]-N-methylspiperone from human D2L receptor expressed in HEK293 cell membranes measured after 60 mins by microbeta scintillation counting method. More on the design: species or system Membrane. Summed up:
(§1)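 Membranes from HEK293 cells stably expressing human D2LR, D3R or D4.4R; 20 μg/well protein (D2LR, D3R) or 30 μg/well (D4.4R); [3H]-N-methylspiperone 0.4 nM final; half-log dilutions in 30% DMSO, triplicate; 60 min RT; nonspecific 10 μM (+)-butaclamol.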

For data set [9], the target named is D(3) dopamine receptor (Homo sapiens, UniProt P35462). Put plainly: Displacement of [3H]-N-methylspiperone from human D3 receptor expressed in HEK293 cell membranes measured after 60 mins by microbeta scintillation counting method. More on the design: species or system Membrane. Summed up: as §1
Chain of D(3) dopamine receptor (P35462 whole entry): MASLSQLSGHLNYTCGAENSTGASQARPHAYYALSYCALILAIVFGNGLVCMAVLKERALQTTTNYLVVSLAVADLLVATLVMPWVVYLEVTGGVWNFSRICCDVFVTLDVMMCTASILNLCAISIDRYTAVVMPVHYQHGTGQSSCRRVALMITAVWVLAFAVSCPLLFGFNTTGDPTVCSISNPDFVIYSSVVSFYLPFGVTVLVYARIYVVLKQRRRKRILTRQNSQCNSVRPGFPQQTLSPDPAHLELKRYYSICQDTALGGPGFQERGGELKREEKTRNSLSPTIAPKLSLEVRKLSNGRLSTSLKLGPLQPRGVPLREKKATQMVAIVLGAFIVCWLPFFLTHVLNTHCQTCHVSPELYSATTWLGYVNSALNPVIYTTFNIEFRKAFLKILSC
The nature of data set [10]: Selectivity ratio of Ki for sigma 1 receptor in guinea pig brain cortex membranes to Ki for DAT in Sprague-Dawley rat striatum membranes. In kind it is cell membranes.
The target of data set [11] is T1, D(4) dopamine receptor (Homo sapiens, UniProt P21917).
T1 sequence (P21917 whole entry): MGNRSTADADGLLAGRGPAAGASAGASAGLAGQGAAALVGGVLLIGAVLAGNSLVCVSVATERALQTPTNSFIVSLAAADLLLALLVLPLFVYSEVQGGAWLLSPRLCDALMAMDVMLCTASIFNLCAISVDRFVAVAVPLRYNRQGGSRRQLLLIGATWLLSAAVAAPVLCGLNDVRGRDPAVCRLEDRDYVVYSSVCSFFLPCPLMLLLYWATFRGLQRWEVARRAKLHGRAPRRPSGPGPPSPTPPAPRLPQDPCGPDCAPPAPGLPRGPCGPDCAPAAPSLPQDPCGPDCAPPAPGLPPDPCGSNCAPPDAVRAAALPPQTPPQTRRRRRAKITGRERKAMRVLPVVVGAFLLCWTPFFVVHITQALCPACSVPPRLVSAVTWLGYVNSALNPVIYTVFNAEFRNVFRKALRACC
Put plainly: Displacement of [3H]-N-methylspiperone from human D4.4 receptor expressed in HEK293 cell membranes measured after 60 mins by microbeta scintillation counting method. More on the design: species or system Membrane. The gist of the method:
as §1

Data set [12] is described as follows: Metabolic stability in mouse liver microsomes assessed as compound remaining at 10 uM incubated for 60 mins in presence of NADPH regenerating system by LC-MS/MS analysis. In kind it is ADME, Microsome. To be noted: 1 h.
Data set [13] has as its target Sodium-dependent dopamine transporter (Rattus norvegicus, UniProt P23977). The data set is described as follows: Displacement of [3H]WIN35428 from DAT in Sprague-Dawley rat striatal membranes incubated for 120 mins by microbeta scintillation counting method. Format: cell membranes, Striatum, Membrane.
The nature of data set [14]: Toxicity in Swiss Webster mouse assessed as stimulation of ambulatory activity by measuring total distance travelled at 30 mg/kg, ip measured every 5 mins for 2 hrs. Format: organism-based. To be noted: in vivo.

We go through 8 compounds from ChEMBL document CHEMBL4706586, “Structure-activity relationships for a series of (Bis(4-fluorophenyl)methyl)sulfinylethyl-aminopiperidines and -piperidine amines at the dopamine transporter: Bioisosteric replacement of the piperazine improves metabolic stability” (Eur J Med Chem, 2020).

Chain of Sigma non-opioid intracellular receptor 1 (Q60492 whole entry): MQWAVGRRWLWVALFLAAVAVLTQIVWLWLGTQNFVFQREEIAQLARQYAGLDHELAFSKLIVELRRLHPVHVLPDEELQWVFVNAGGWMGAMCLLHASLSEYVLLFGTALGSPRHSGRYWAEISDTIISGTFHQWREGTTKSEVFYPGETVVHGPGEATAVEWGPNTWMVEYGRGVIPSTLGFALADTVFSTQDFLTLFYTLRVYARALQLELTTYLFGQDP
Chain of Sodium-dependent dopamine transporter (P23977 whole entry): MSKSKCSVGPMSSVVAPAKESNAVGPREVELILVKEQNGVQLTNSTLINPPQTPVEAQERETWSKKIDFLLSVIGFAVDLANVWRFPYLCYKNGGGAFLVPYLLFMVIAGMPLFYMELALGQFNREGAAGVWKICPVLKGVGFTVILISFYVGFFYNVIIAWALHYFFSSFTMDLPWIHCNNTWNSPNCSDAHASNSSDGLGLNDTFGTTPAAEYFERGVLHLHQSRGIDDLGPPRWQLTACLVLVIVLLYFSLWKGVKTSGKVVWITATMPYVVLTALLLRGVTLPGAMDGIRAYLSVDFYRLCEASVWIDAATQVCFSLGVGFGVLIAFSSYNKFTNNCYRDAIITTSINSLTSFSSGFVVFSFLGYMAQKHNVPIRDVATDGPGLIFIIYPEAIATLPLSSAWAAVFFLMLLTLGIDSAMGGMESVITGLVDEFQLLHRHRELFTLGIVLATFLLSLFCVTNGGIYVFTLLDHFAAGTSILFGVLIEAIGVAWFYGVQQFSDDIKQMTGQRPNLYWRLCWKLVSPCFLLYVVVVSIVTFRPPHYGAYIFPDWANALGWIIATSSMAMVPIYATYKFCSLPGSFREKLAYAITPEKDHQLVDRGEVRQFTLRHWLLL
Chain of D(2) dopamine receptor (P14416 whole entry): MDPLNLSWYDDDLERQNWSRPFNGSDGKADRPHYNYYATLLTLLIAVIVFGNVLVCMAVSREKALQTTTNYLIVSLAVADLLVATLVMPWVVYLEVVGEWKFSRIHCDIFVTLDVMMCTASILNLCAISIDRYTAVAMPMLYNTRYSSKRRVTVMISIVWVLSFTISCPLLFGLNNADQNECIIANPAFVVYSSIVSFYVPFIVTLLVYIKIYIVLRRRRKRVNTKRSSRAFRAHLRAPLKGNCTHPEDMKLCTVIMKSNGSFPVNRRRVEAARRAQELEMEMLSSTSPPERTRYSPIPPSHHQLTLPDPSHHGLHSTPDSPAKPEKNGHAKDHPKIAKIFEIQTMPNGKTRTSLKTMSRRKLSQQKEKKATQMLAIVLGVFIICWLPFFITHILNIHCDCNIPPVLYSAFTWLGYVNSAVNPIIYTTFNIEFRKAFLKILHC

Turning to `CC(O)CN1CCN(CC[S+]([O-])C(c2ccc(F)cc2)c2ccc(F)cc2)CC1` (stereo not drawn), the inhibition constant Ki was > 100000 nM in data set [1], 454 nM in data set [2] and 97800 nM in data set [3].
Take `O=C(c1ccc(F)cc1)N1CCC(NCC[S+]([O-])C(c2ccc(F)cc2)c2ccc(F)cc2)CC1` (stereo not drawn): the Ratio Ki in data set [4] is 60.1; in data set [10], 18.7. Moreover, the Stabilty was 100% in data set [5] and 79% in data set [7]. In [6], the Activity is on record as < 3000 cm. The Ki in data set [1] was 23000 nM; in data set [8], 156000 nM; in data set [9], 28200 nM; in data set [11], > 100000 nM; in data set [2], 1440 nM.
As for `O=C(c1ccc(F)cc1F)N1CCC(NCCSC(c2ccc(F)cc2)c2ccc(F)cc2)CC1`, the Stabilty was 100% in [5], 33% in [12] and 85% in [7]. Further, in data set [6], the Activity is < 3000 cm. Also, the Ki in data set [1] was 1620 nM; in [8] it was 7440 nM; in [9], 3260 nM; in data set [2] it was 20.6 nM; in [3], 296 nM; in [13], 30 nM.
Consider `O=C(c1ccccc1)N1CCC(NCCSC(c2ccc(F)cc2)c2ccc(F)cc2)CC1`, for which the figures for the Ratio Ki in [4] and in data set [10] were 62.8 and 0.45, respectively. The values for the Stabilty in [5] and in [7] were 100% and 7%, respectively. The Ki in [1] was determined as 920 nM; in data set [8], 2900 nM; in data set [9], 2510 nM; in [11] it was 4110 nM; in [2], 2.03 nM; in [3], 283 nM. Besides, the affinity in [13], expressed as Ki, was 4.51 nM.
For `COC(=O)[C@H]1[C@@H](OC(=O)c2ccccc2)C[C@@H]2CC[C@H]1N2C` [COCAINE], the Activity in data set [14] was found to be 8000 cm.
In the case of `[O-][S+](CCNC1CCN(Cc2ccc(F)cc2)CC1)C(c1ccc(F)cc1)c1ccc(F)cc1` (stereo not drawn), the Ratio Ki was 7.37 in [4] and 0.52 in data set [10]. For the same compound, the Stabilty in data set [5] stood at 100%; in [7], 95%. Moreover, the Activity in [6] is reported as < 3000 cm. Besides, the Ki in data set [1] is 11200 nM; in data set [8] it was 12400 nM; in data set [9], 12400 nM; in [11] it was 76800 nM; in [2], 26.5 nM.
Take `O=C(c1ccc(F)cc1)N1CCC(NCCSC(c2ccc(F)cc2)c2ccc(F)cc2)CC1`: the results for the Ratio Ki in data set [4] and in data set [10] were 69.5 and 4.59, respectively. Further, the Stabilty is reported as 100% in data set [5] and 24% in data set [7]. For the same compound, the Ki was found to be 258 nM in data set [1]; 8830 nM in data set [8]; 5230 nM in [9]; 9020 nM in [11]; 32.1 nM in data set [2]; 7.04 nM in [13].
With `OC(Cc1ccccc1)CN1CCC(NCCSC(c2ccc(F)cc2)c2ccc(F)cc2)CC1` (stereo not drawn), the Stabilty in [5] is given as 100%; in [7], 74%. The Ki in [1] is 585 nM; in data set [8] it was 4020 nM; in data set [9], 691 nM; in data set [11], 2200 nM; in data set [2], 309 nM; in data set [13], 31.4 nM.
